From ChEMBL document CHEMBL1133503 (J Med Chem, 2000)

Columns and labels:
[1] = Concentration required to reduce cell survival to 10% of controls using V-79 cells in the clonogenic assay, in aerobic conditions; assay type: functional; settings: Cricetulus griseus, V79
How it was run: (§1)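 V-79 cells (500 000 per bottle) grown 20 h in MEM with 10% FBS. Hypoxic set gassed 2 h at 37 °C with humidified 95% N2/5% CO2. Drug in ethanol/water or DMF injected through septa. Exposure 3 h under air or hypoxia. Cells trypsinised, counted by trypan blue, 500 plated in triplicate for 6–8 days. Colonies stained with crystal violet, survival relative to solvent control.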

[2] = Hypoxic selectivity expressed as the ratio of IC50 values in air and nitrogen; assay type: functional
[3] = Concentration required to reduce cell survival to 10% of controls using V-79 cells in the clonogenic assay, in anaerobic conditions (hypoxic conditions); assay type: functional; settings: Cricetulus griseus, V79; how it was run: as §1
[4] = Concentration of drug required to reduce V-79 cell survival to 50% of controls in a SRB assay; assay type: functional, cell-based; settings: Cricetulus griseus, V79
How it was run: (§2)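 V-79 cells (about 7 × 10³ per 100 μL) preincubated 24 h, then exposed to drug for 3 h under oxic conditions. Washed 5× with HBSS and grown 48 h more. Fixed with TCA and stained with SRB. Bound dye dissolved in 10 mM Tris, spotted on TLC and read by video densitometry. IC50 is the mean of triplicates in one experiment. Ratio is IC50 of sulfide over sulfoxide or sulfone.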

[5] = Relative cytotoxicity is expressed as the ratio of the IC50 values of the corresponding sulfide to sulfoxide or to sulfone; assay type: functional, Cricetulus griseus; how it was run: as §2
Rattus norvegicus [6] = organism: Rattus norvegicus; test: Bioreduction experiment was conducted by incubation of the sulfoxides with rat liver S-9 fractions in anaerobic conditions (N2, without cofactors); assay type: functional; design: concentration or dose not given beside the values
How it was run: (§3)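 Rat liver S-9 fraction incubated with sulfoxide at 37 °C for 30 min with shaking. Aerobic vials were left open to air. Anaerobic vials were purged with N2 for 10 min before the compound was injected. Cofactor was NADPH, benzaldehyde, 2-hydroxypyrimidine or acetaldehyde, or none. Controls were boiled S-9 and S-9 without cofactors. For menadione, S-9 was preincubated aerobically with 1 equiv for 30 min, then benzaldehyde was added. Sulfide or sulfone was measured by HPLC or TLC densitometry.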

Rattus norvegicus [7] = organism: Rattus norvegicus; test: Bioreduction experiment was conducted by incubation of the sulfoxides with rat liver S-9 fractions in anaerobic conditions N2); assay type: functional; how it was run: as §3
Rattus norvegicus [8] = organism: Rattus norvegicus; test: Reduction potential (SCE) determined by differential pulse polarography of the sulfoxides […]; assay type: functional
Rattus norvegicus [9] = organism: Rattus norvegicus; test: Bioreduction experiment was conducted by incubation of the sulfoxides with rat liver S-9 fractions in anaerobic conditions (N2, benzaldehyde); assay type: functional; design: concentration or dose not given beside the values; how it was run: as §3
Rattus norvegicus [10] = organism: Rattus norvegicus; test: Bioreduction experiment was conducted by incubation of the sulfoxides with rat liver S-9 fractions in aerobic conditions(air ); assay type: functional; how it was run: as §3
Rattus norvegicus [11] = organism: Rattus norvegicus; test: Bioreduction experiment was conducted by incubation of the sulfoxides with rat liver S-9 fractions in aerobic conditions(air, NADPH); assay type: functional; how it was run: as §3
Rattus norvegicus [12] = organism: Rattus norvegicus; test: Bioreduction experiment was conducted by incubation of the sulfoxides with rat liver S-9 fractions in aerobic conditions(air, benzaldehyde); assay type: functional; how it was run: as §3
Rattus norvegicus [13] = organism: Rattus norvegicus; test: Bioreduction experiment was conducted by incubation of the sulfoxides with rat liver S-9 fractions in anaerobic conditions (N2); assay type: functional; how it was run: as §3
Rattus norvegicus [14] = organism: Rattus norvegicus; test: Bioreduction experiment was conducted by incubation of the sulfoxides with rat liver S-9 fractions in anaerobic conditions(N2, without cofactors); assay type: functional; how it was run: as §3
Rattus norvegicus [15] = organism: Rattus norvegicus; test: Bioreduction experiment was conducted by incubation of the sulfoxides with rat liver S-9 fractions in anaerobic conditions(N2, menadione); assay type: functional; how it was run: as §3
Rattus norvegicus [16] = organism: Rattus norvegicus; test: Bioreduction experiment was conducted by incubation of the sulfoxides with rat liver S-9 fractions in aerobic conditions(air without cofactors); assay type: functional; how it was run: as §3
[17] = Hypoxia-selective cytotoxicity required to reduce cell survival to 10% of controls using V-79 cells in the clonogenic assay, with N2; assay type: functional; settings: Cricetulus griseus, V79; how it was run: as §1
[18] = Hypoxia-selective cytotoxicity required to reduce cell survival to 10% of controls using V-79 cells in the clonogenic assay, with air; assay type: functional; settings: Cricetulus griseus, V79; how it was run: as §1
Rattus norvegicus [19] = organism: Rattus norvegicus; test: Bioreduction experiment was conducted by incubation of the sulfoxides with rat liver S-9 fractions in aerobic conditions(N2, 2-hydroxypyrimidine); assay type: functional; how it was run: as §3
Rattus norvegicus [20] = organism: Rattus norvegicus; test: Bioreduction experiment was conducted by incubation of the sulfoxides with rat liver S-9 fractions in aerobic conditions(N2, NADPH); assay type: functional; how it was run: as §3
Rattus norvegicus [21] = organism: Rattus norvegicus; test: Bioreduction experiment was conducted by incubation of the sulfoxides with rat liver S-9 fractions in aerobic conditions(N2, acetaldehyde); assay type: functional; how it was run: as §3
Rattus norvegicus [22] = organism: Rattus norvegicus; test: Bioreduction experiment was conducted by incubation of the sulfoxides with rat liver S-9 fractions in aerobic conditions(N2, menadione); assay type: functional; how it was run: as §3
Rattus norvegicus [23] = organism: Rattus norvegicus; test: Bioreduction experiment was conducted by incubation of the sulfoxides with rat liver S-9 fractions in aerobic conditions(air, control); assay type: functional; how it was run: as §3
Rattus norvegicus [24] = organism: Rattus norvegicus; test: Bioreduction experiment was conducted by incubation of the sulfoxides with rat liver S-9 fractions in aerobic conditions(air, without cofactors); assay type: functional; how it was run: as §3
Rattus norvegicus [25] = organism: Rattus norvegicus; test: Bioreduction experiment was conducted by incubation of the sulfoxides with rat liver S-9 fractions in anaerobic conditions(N2, benzaldehyde); assay type: functional; how it was run: as §3
Rattus norvegicus [26] = organism: Rattus norvegicus; test: Bioreduction experiment was conducted by incubation of the sulfoxides with rat liver S-9 fractions in aerobic conditions (N2, 2-hydroxypyrimidine); assay type: functional; how it was run: as §3
Rattus norvegicus [27] = organism: Rattus norvegicus; test: Bioreduction experiment was conducted by incubation of the sulfoxides with rat liver S-9 fractions in aerobic conditions (N2, NADPH); assay type: functional; how it was run: as §3
Rattus norvegicus [28] = organism: Rattus norvegicus; test: Bioreduction experiment was conducted by incubation of the sulfoxides with rat liver S-9 fractions in aerobic conditions (N2, acetaldehyde); assay type: functional; how it was run: as §3
Rattus norvegicus [29] = organism: Rattus norvegicus; test: Bioreduction experiment was conducted by incubation of the sulfoxides with rat liver S-9 fractions in aerobic conditions (N2, menadione); assay type: functional; how it was run: as §3
Rattus norvegicus [30] = organism: Rattus norvegicus; test: Bioreduction experiment was conducted by incubation of the sulfoxides with rat liver S-9 fractions in aerobic conditions (air, NADPH); assay type: functional; how it was run: as §3
Rattus norvegicus [31] = organism: Rattus norvegicus; test: Bioreduction experiment was conducted by incubation of the sulfoxides with rat liver S-9 fractions in aerobic conditions (air, benzaldehyde); assay type: functional; how it was run: as §3
Rattus norvegicus [32] = organism: Rattus norvegicus; test: Bioreduction experiment was conducted by incubation of the sulfoxides with rat liver S-9 fractions in aerobic conditions (air, control); assay type: functional; how it was run: as §3
Rattus norvegicus [33] = organism: Rattus norvegicus; test: Bioreduction experiment was conducted by incubation of the sulfoxides with rat liver S-9 fractions in aerobic conditions (air, without cofactors); assay type: functional; how it was run: as §3
Rattus norvegicus [34] = organism: Rattus norvegicus; test: Bioreduction experiment was conducted by incubation of the sulfoxides with rat liver S-9 fractions under aerobic(air) without cofactors; assay type: functional
How it was run: (§4)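 Rat liver S-9 incubated with sulfoxide for 30 min at 37 °C, in open vials (air) or in vials purged with N2 for 10 min before dosing. Cofactor was NADPH, NADH, benzaldehyde, 2-hydroxypyrimidine or acetaldehyde. Controls were boiled S-9 or no cofactor. Menadione arm: 30 min aerobic preincubation with 1 equiv, then benzaldehyde. Stopped with CH2Cl2. Sulfide quantified by TLC densitometry as % of sulfoxide. Three experiments, same S-9 batch.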

Rattus norvegicus [35] = organism: Rattus norvegicus; test: Bioreduction experiment was conducted by incubation of the sulfoxides with rat liver S-9 fractions under anaerobic (N2) in the presence of 2-hydroxypyrimidine; assay type: functional; how it was run: as §4
Rattus norvegicus [36] = organism: Rattus norvegicus; test: Bioreduction experiment was conducted by incubation of the sulfoxides with rat liver S-9 fractions under anaerobic (N2) in the presence of NADH; assay type: functional; how it was run: as §4
Rattus norvegicus [37] = organism: Rattus norvegicus; test: Bioreduction experiment was conducted by incubation of the sulfoxides with rat liver S-9 fractions under anaerobic (N2) in the presence of NADPH; assay type: functional; how it was run: as §4
Rattus norvegicus [38] = organism: Rattus norvegicus; test: Bioreduction experiment was conducted by incubation of the sulfoxides with rat liver S-9 fractions under anaerobic (N2) in the presence of acetaldehyde; assay type: functional; how it was run: as §4
Rattus norvegicus [39] = organism: Rattus norvegicus; test: Bioreduction experiment was conducted by incubation of the sulfoxides with rat liver S-9 fractions under anaerobic (N2) with conditions boiled S-9 fractions; assay type: functional; how it was run: as §4
Rattus norvegicus [40] = organism: Rattus norvegicus; test: Bioreduction experiment was conducted by incubation of the sulfoxides with rat liver S-9 fractions under anaerobic (N2) without cofactors; assay type: functional; how it was run: as §4
Rattus norvegicus [41] = organism: Rattus norvegicus; test: Bioreduction experiment was conducted by incubation of the sulfoxides with rat liver S-9 fractions under aerobic(air) in the presence of NADPH; assay type: functional; how it was run: as §4
Rattus norvegicus [42] = organism: Rattus norvegicus; test: Bioreduction experiment was conducted by incubation of the sulfoxides with rat liver S-9 fractions under aerobic(air) in the presence of benzaldehyde; assay type: functional; how it was run: as §4
Rattus norvegicus [43] = organism: Rattus norvegicus; test: Bioreduction experiment was conducted by incubation of the sulfoxides with rat liver S-9 fractions under aerobic(air) in the presence of were NADH; assay type: functional; how it was run: as §4
Rattus norvegicus [44] = organism: Rattus norvegicus; test: Bioreduction experiment was conducted by incubation of the sulfoxides with rat liver S-9 fractions under aerobic(air) with conditions boiled S-9 fractions; assay type: functional; how it was run: as §4
Rattus norvegicus [45] = organism: Rattus norvegicus; test: Bioreduction experiment was conducted by incubation of the sulfoxides with rat liver S-9 fractions under anaerobic (N2) in the presence of menadione; assay type: functional; how it was run: as §4

## [O-][S+](c1ccc(NCCCl)cc1)c1ccc(NCCCl)cc1
[1]
  IC90: 1580 µM
[2]
  Selectivity: 0.7
[3]
  IC90: 2210 µM

## Nc1ccc(S(=O)(=O)c2ccc(N(CCCl)CCCl)cc2)cc1
[4]
  IC50: 26.9 µM
[5]
  Cytotoxicity: 0.09

## [O-][s+]1c2ccccc2c2ccccc21
Rattus norvegicus [6]
  Bioreduction: 0%
Rattus norvegicus [7]
  Bioreduction: 0%
Rattus norvegicus [8]
  E: 1.82 -V
Rattus norvegicus [9]
  Bioreduction: 4.4%

## [O-][S+](c1ccc(N(CCCl)CCCl)cc1)c1ccc(N(CCCl)CCCl)cc1
[1]
  IC90: 3090 µM
[2]
  Selectivity: 17
Rattus norvegicus [8]
  E: 2.63 -V
Rattus norvegicus [10]
  Bioreduction: 0%
Rattus norvegicus [11]
  Bioreduction: 0%
Rattus norvegicus [12]
  Bioreduction: 0%
Rattus norvegicus [13]
  Bioreduction: 0%
Rattus norvegicus [14]
  Bioreduction: 0%
Rattus norvegicus [15]
  Bioreduction: 0%
Rattus norvegicus [16]
  Bioreduction: 0%
[3]
  IC90: 184 µM

## O=[N+]([O-])c1ccc(Sc2ccc(N(CCCl)CCCl)cc2)cc1
[4]
  IC50: 2.25 µM
[5]
  Cytotoxicity: 1

## Cl.[O-][S+](c1ccc(Nc2c3ccccc3nc3ccccc23)cc1)c1ccc(N(CCCl)CCCl)cc1 (configuration not stated)
[4]
  IC50: 26.2 µM
[17]
  IC90: 180 µM
[18]
  IC90: 4950 µM
[5]
  Cytotoxicity: 0.07
[2]
  Selectivity: 27
Rattus norvegicus [8]
  E: 2.63 -V
Rattus norvegicus [19]
  Bioreduction: 1.34%
Rattus norvegicus [20]
  Bioreduction: 1.37%
Rattus norvegicus [21]
  Bioreduction: 1.79%
Rattus norvegicus [22]
  Bioreduction: 1.07%
Rattus norvegicus [11]
  Bioreduction: 0%
Rattus norvegicus [12]
  Bioreduction: 0%
Rattus norvegicus [23]
  Bioreduction: 0%
Rattus norvegicus [24]
  Bioreduction: 0%
Rattus norvegicus [13]
  Bioreduction: 0%
Rattus norvegicus [14]
  Bioreduction: 1.29%
Rattus norvegicus [25]
  Bioreduction: 2.28%

## C[S+]([O-])c1ccccc1 (configuration not stated) [METHYLPHENYLSULFOXIDE]
Rattus norvegicus [6]
  Bioreduction: 0%
Rattus norvegicus [7]
  Bioreduction: 0%
Rattus norvegicus [8]
  E: 2.4 -V
Rattus norvegicus [9]
  Bioreduction: 10.2%

## Nc1ccc([S+]([O-])c2ccc(N(CCCl)CCCl)cc2)cc1 (configuration not stated)
[4]
  IC50: 30 µM
[17]
  IC90: 185 µM
[18]
  IC90: 2800 µM
[5]
  Cytotoxicity: 0.08
Rattus norvegicus [6]
  Bioreduction: 0%
Rattus norvegicus [7]
  Bioreduction: 0%
[2]
  Selectivity: 15
Rattus norvegicus [8]
  E: 2.55 -V
Rattus norvegicus [26]
  Bioreduction: 4.5%
Rattus norvegicus [27]
  Bioreduction: 0.37%
Rattus norvegicus [28]
  Bioreduction: 4.42%
Rattus norvegicus [29]
  Bioreduction: 0%
Rattus norvegicus [30]
  Bioreduction: 0 nmol/mg
Rattus norvegicus [31]
  Bioreduction: 0%
Rattus norvegicus [32]
  Bioreduction: 0%
Rattus norvegicus [33]
  Bioreduction: 0%
Rattus norvegicus [9]
  Bioreduction: 5%
Rattus norvegicus [34]
  Bioreduction: 1.14%
Rattus norvegicus [35]
  Bioreduction: 8.5%
Rattus norvegicus [36]
  Bioreduction: 9%
Rattus norvegicus [37]
  Bioreduction: 42.1%
Rattus norvegicus [38]
  Bioreduction: 12.92%
Rattus norvegicus [39]
  Bioreduction: 0%
Rattus norvegicus [40]
  Bioreduction: 1.75%
Rattus norvegicus [41]
  Bioreduction: 16%
Rattus norvegicus [42]
  Bioreduction: 1.05%
Rattus norvegicus [43]
  Bioreduction: 9.75%
Rattus norvegicus [44]
  Bioreduction: 0%
Rattus norvegicus [45]
  Bioreduction: 1.6%
